Where two headings read alike, the source gives them in different places.
Tests used:
[1] = system: methylation of Lys-4 of histone H3 in α-23 cells; settings: 10 µM phenelzine, one hour, ChIP
[2] = system: TSHalpha luciferase reporter in α-23 cells derived from GH3 cells; settings: 10 µM phenelzine, 24 hours, with or without 0.1 µM T3
[3] = target: T1, GST-LSD1 (Homo sapiens, UniProt O60341); settings: 500 µM phenelzine, 30 min preincubation, 10 µM substrate
[4] = target: T1, GST-LSD1; assay: peroxidase-coupled assay; assay type: biochemical; settings: for k(inact): 185 nM GST-LSD1, Kitz-Wilson analysis; for KI (inactivation): 185 nM GST-LSD1, 240 µM substrate, extrapolated to zero substrate, Kitz-Wilson; for time-dependent inactivation of LSD1: result in words
[5] = target: GST-LSD1 (aa 171-852) (UniProt O60341); assay: enzyme inactivation kinetics
[6] = target: T1, GST-LSD1; settings: cited from earlier work; for inactivation of LSD1: result in words
[7] = target: GST-LSD1 (aa 171-852) (UniProt O60341); assay: enzyme inhibition kinetics
[8] = target: T1, GST-LSD1; assay: Amplex Red horseradish peroxidase coupled assay detecting H2O2; assay type: biochemical
Method in brief: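 Human GST-LSD1 (aa 171–852) from E. coli, at 25 nM, in 50 mM HEPES pH 7.5 with 0.1 mM Amplex Red and 0.76 µM horseradish peroxidase. Dimethyl-Lys-4 H3-21 substrate started 150 µL reactions, aerobic, at 25 °C. For inactivation, test compound and substrate (600 µM final) were added together. H2O2 was followed at 571 nm (ε 52,000 M−1 cm−1) from initial velocities.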

[9] = 25 nM LSD1, 600 µM substrate, Amplex Red

NNCCc1ccccc1 [phenelzine, phenethylhydrazine]
mono and dimethylation of Lys-4 H3 at TSHalpha reporter region [1]: enhanced | trimethylation level of Lys-4 H3 at TSHalpha reporter region [1]: unaffected | luciferase activity of TSHalpha reporter [2]: increases luciferase activity both in the absence and presence of T3 | demethylation of H3-21 dimethyl-Lys substrate peptide by treated LSD1 [3]: unable to induce loss of a methyl group | k(inact) [4]: 0.955 ± 0.085 min⁻¹

hydrazino-Lys-4 H3-21 (18) (from UniProt P68431 2-22) (peptide)
Ki(inact) [5]: 4.35 nM

exo-cyclopropyl-Lys-4 H3-21 [compound 6]
inactivation of LSD1 [6]: did not inactivate LSD1 | Ki ([6]; reversible inhibitor, estimated, obtained previously): 2700 ± 740 nM

cis-3-chloroallyl-Lys-4 H3-21 (3) (from UniProt P68431 2-22) (peptide)
Ki(inact) [5]: 955 nM

endo-dimethylcyclopropyl-Lys-4 H3-21 (8) (from UniProt P68431 2-22) (peptide)
Ki [7]: 24200 nM

cis-3-chloroallyl-Lys-4 H3-21 [compound 3]
kinact/Ki(inact) fold difference from peptide 2 [4]: ≤ 5 fold | KI (inactivation) [4]: 955 ± 150 nM | k(inact) [4]: 0.545 ± 0.038 min⁻¹ | time-dependent inactivation of LSD1 [4]: time- and concentration-dependent inactivation

hydrazino-Lys-4 H3-21 [compound 18]
fold more efficient in inhibiting demethylation than propargylamine-H3 derivatives [8]: more than 20 fold | KI (inactivation) [8, 9]: 4.35 ± 0.86 nM | k(inact) [8, 9]: 0.247 ± 0.018 min⁻¹ | fold more potent than 2 as LSD1 inactivator ([8]; versus N-methylpropargylamine peptide 2): approximately 25 fold | time-dependent inactivation of LSD1 [4]: highly potent time-dependent inhibitor

trans-3-chloroallyl-Lys-4 H3-21 [compound 4]
KI (inactivation) [4]: 763 ± 120 nM | k(inact) [4]: 0.128 ± 0.0087 min⁻¹ | time-dependent inactivation of LSD1 [4]: time- and concentration-dependent inactivation

trans-3-chloroallyl-Lys-4 H3-21 (4) (from UniProt P68431 2-22) (peptide)
Ki(inact) [5]: 763 nM

C#CCN(C)Cc1ccccc1 [pargyline, reference compound]
inactivation of LSD1 [6]: failed in subsequent studies to appreciably inactivate LSD1

endo-cyclopropyl-Lys-4 H3-21 (7) (from UniProt P68431 2-22) (peptide)
Ki [7]: 6110 nM

propargyl-Lys-4 H3-21 [compound 1]
KI (inactivation) ([6]; obtained previously): 775 ± 160 nM | k(inact) ([6]; obtained previously): 0.304 ± 0.033 min⁻¹

dimethyl-Lys-4 H3-21 [reference compound]
kcat ([8]; GST-LSD1 with this substrate, 25 nM enzyme, Amplex Red): 0.0583 ± 0.0033 s⁻¹ | Km ([8]; substrate of GST-LSD1, 25 nM enzyme, Amplex Red): 20 ± 3 µM | kcat ([4]; GST-LSD1 with this substrate, 185 nM enzyme): 0.075 ± 0.0017 s⁻¹ | Km ([4]; substrate of GST-LSD1, 185 nM enzyme, pH 7.5, 25 °C): 21 ± 2 µM
